ABCG2 block: ABCG2 efflux pump inhibitors, primary screen, multiplex with ABCB1, IgMXP3 cells, flow cytometry; AID 1325, 2008; actives 0.1% (n = 190,000); Broad substrate specificity ATP-binding cassette transporter ABCG2 (Homo sapiens), Q9UNQ0; inhibition, % at 6.6 µM; JC-1 efflux;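 active means inhibition above 80%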;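 further: 0% = DMSO and 100% = nicardipine control wells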
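Measure – % inhibition of efflux relative to nicardipine and DMSO · Test system – ABCG2 IgMXP3 and barcoded ABCB1 CCRF-Adr cell mix · Control set – nicardipine as high control, DMSO as low control · Compound – one concentration, 6.6 µM final · Signal – flow cytometry of retained JC-1 fluorescence · Timing – 10 min exposure at 25 °C with rotation, no wash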
RAM network inh: inhibitors of the yeast RAM network, primary screen, dse1pr::URA3 reporter, 5-FOA selection. S. cerevisiae dse1pr::URA3 reporter, 5-FOA growth OD615, 2 d; analog-sensitive cbk1-as2 kinase mutant strain. inhibition, % at 50 µM. actives 1.8% (n = 190,000);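 active means inhibition above a set limit, 3 SD over mean compound inhibition, cut at about 8.4% in these data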;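 further: 0% = DMSO-only wells with no growth and 100% = 10 µM 1-NA-PP1 full growth; inhibition rescues growth on 5-FOA so higher OD means more RAM inhibition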
ABCB1 inh: ABCB1 efflux pump inhibitors, primary screen, cell-based, multiplex, flow cytometry, ABCG2 counter-screen; CCRF-Adr cells, JC-1 efflux; ATP-dependent translocase ABCB1 (Homo sapiens), P08183; inhibition, % at 6.6 µM; actives 0.067% (n = 190,000); AID 1326, 2008; in the data active means inhibition above about 40%;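 further: 0% = vehicle and 100% = reference inhibitor; higher value means more JC-1 retained so stronger ABCB1 efflux block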
WT yeast gro inh: growth inhibition of WT strain, primary screen, mitochondrial fusion inhibitor project, WT and mutant strains, chemical genetic; actives 2.1% (n = 190,000); mitochondrial fusion phenotypic screen; inhibition, % at 10 µM; in the data active means inhibition above about 58%; tested in S. cerevisiae
L major viab: Leishmania major promastigote growth inhibition, primary screen. Leishmania major promastigotes, resazurin fluorescence viability. inhibition, % at 10 µM. actives 9% (n = 200,000). AID 1063, 2008; in the data active means inhibition above about 50%;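 further: promastigotes grown with compound for 44 hours at 28 °C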
An asterisk follows results filed as active; . = no result shown. A selection: hits, their analogues and other compounds. The true share with any hit is near 12%.

SMILES	ABCG2 block	RAM network inh	ABCB1 inh	WT yeast gro inh	L major viab
COc1cc2c(cc1OC)-c1c(OC)c(OC)c(OC)c3ccnc(c13)C2=O	25	2	5	6	78*
C[n+]1c(-c2ccccc2)cc(-c2ccc(Cl)cc2)cc1-c1ccccc1	11	1	2	7	99*
CC(=O)c1ccc(OC(C)C)c(Cc2c(O)[nH]c(=S)[nH]c2=O)c1	-1	1	-1	-9	-2
CN1CCN(c2cc(N3CCCC3)c([N+](=O)[O-])cc2F)CC1	3	2	1	18	99*
O=Cc1cn(Cc2ccccc2[N+](=O)[O-])c2ccccc12	21	2	2	4	50*
CC1=CC(=C2C(=O)NC(=S)NC2=O)C=C(C(F)(F)F)N1Cc1ccccc1	4	5	1	-11	8
Cc1c(C(c2ccc(O)cc2)c2c(O)c3ccccc3oc2=O)c(=O)n(-c2ccccc2)n1C (centres undefined)	0	4	0	-25	13
Cc1cccc(N2CCc3c2nc2ccccc2c3N)c1	3	2	0	-2	94*
CCOC(C(=O)OCCCN(CC)CC)(c1ccccc1)c1ccccc1	2	-1	1	-9	100*
CC1CCCN(C(=O)c2ccc(N3CC4CC(C3)c3cccc(=O)n3C4)c([N+](=O)[O-])c2)C1 (centres undefined)	0	1	0	-13	-1
CCN(CC)P(=O)(NC(=O)C(Cl)(Cl)Cl)N(CC)CC.[Cl-].[Cl-].[Cl-].[Nd+3]	1	2	0	8	10
CCOC(=O)C1(CCc2ccccc2)CCN(C2CCSCC2)CC1	-2	0	0	23	88*
CC(C)CCNC(=O)c1cc(C(=O)c2cc(Br)ccc2O)cn(CCC(C)C)c1=O	2	9.2*	1	-8	83*
CCOc1ccc(N2C(=O)NC(=O)/C(=C/c3cnc(SC)nc3)C2=O)cc1	-1	0	-1	-8	-3
O=C(CSC1c2ccccc2-c2ccccc21)N/N=C/c1ccccc1O	8	3	0	8	100*
O=[N+]([O-])c1ccc(N2CCNCC2)cc1N1CCCCC1	3	0	1	13	76*
O=C1NC(=S)N(c2ccccc2F)C(=O)/C1=C\c1cccs1	-12	2	-2	-25	-2
CCOC(=O)C1(CCCc2ccccc2)CCN(C2CCCC2)CC1	0	1	1	9	71*
O=C(c1cccc(Cl)c1)C1CCCN(Cc2ccon2)C1 (centres undefined)	0	1	0	-14	-3
O=C1NC(=O)C2=Cc3ccc(O)cc3OC2(O)N1 (centres undefined)	-2	2	-1	-2	-2
O=c1cccc2n1CC1CC2CN(c2nc(N3CCCCC3)nc(N3CCCCC3)n2)C1 (centres undefined)	1	1	1	1	12
CC(C)CCNC(=O)c1cc(C(=O)c2cc(F)ccc2O)cn(CCC(C)C)c1=O	4	7	2	5	14
CC(=O)C1C2c3ccccc3O[C@@]1(C)N=c1s/c(=C/c3ccoc3)c(=O)n12 (some centres undefined)	0	1	0	6	11
Fc1ccc(Cn2nnnc2C(c2ccc(F)cc2)N2CC=C(c3ccc(F)cc3)CC2)cc1 (centres undefined)	9	5	1	33	22
O=c1[nH]c(=S)n(C2CC2)c(O)c1/C=N/Nc1ccccc1	-1	2	0	58*	89*
SMILES	ABCG2 block	RAM network inh	ABCB1 inh	WT yeast gro inh	L major viab
COc1ccc(C2SCC(=O)Nc3c2c(C)nn3C2CCOC(C)(C)C2)cc1 (centres undefined)	12	3	2	-28	-1
CCC(=NCCC(c1ccccc1)c1ccccc1)c1c(O)[nH]c(=O)[nH]c1=O	6	2	3	7	72*
O=C(Cc1ccccc1)N1CCN(Cc2c[nH]c3ccccc23)CC1	1	2	1	-11	9
C=CCn1c(O)c(C(=O)CCCCCC)c(=O)[nH]c1=O	2	1	1	-24	0
CNCCCc1ccccc1	0	1	1	-8	-5
Cc1ccc(C2=NN(CCC(=O)N3CCC4(CC3)OCCO4)C(=O)CC2)cc1	9	-2	1	-6	-5
Cc1ccnc(-n2c(-c3ccco3)nc3ccccc3c2=O)c1	3	0	0	-8	0
CCC(C)n1c(O)c(/C=N/N2CCOCC2)c(=O)[nH]c1=S (centres undefined)	1	3	0	2	55*
